Assay results as given in article PMC12525009 (The Febs Journal, 2025).
One block for each molecule: values may come before it.

What was measured:
Format in all cases: binding
MsrQ [1] = target: T1, MsrQ (Escherichia coli, UniProt P76343); assay: HPLC of flavin released by heat denaturation of purified protein; conditions: co-purified; 1 μM holoprotein (heme content)
T1 sequence (P76343 1-211): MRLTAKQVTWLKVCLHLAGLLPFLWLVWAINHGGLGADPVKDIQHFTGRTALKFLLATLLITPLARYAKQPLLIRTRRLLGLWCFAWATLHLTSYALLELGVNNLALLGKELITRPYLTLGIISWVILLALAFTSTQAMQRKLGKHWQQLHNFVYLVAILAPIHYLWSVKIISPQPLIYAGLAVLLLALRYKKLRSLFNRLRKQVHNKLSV

MsrQ [2] = target: T1, MsrQ; assay: quinone extraction of purified protein, HPLC-ECD-MS; conditions: co-purified from E. coli; per holoprotein (heme content); pH 7.6, LMNG
Method in brief: (§1)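 Ni-NTA-purified MsrQ, in 50 mM Tris/HCl pH 7.6 with 0.004% LMNG, was quantified by heme content (pyridine hemochromogen, 556 nm). Quinones were extracted from […] protein with methanol/KCl, using 80 pmol UQ10 as internal standard. Two petroleum ether extractions were pooled, dried under N2 and taken up in ethanol. Fractions equal to 5 and 20 μg protein were run on HPLC-ECD-MS (m/z 500–900). MK8 was quantified against an MK7 curve (2–100 pmol) and UQ8 against a UQ10 standard.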

MsrQ [3] = target: T1, MsrQ; assay: as above; conditions: co-purified from E. coli; per holoprotein (heme content); pH 7.6, LMNG; remark: listed apart in the source
Method in brief: as §1

FMN concentration in 1 μM MsrQ (MsrQ [1]): 0.90 µM
SMILES: Cc1cc2nc3c(=O)[nH]c(=O)nc-3n(C[C@H](O)[C@H](O)[C@H](O)COP(=O)(O)O)c2cc1C [FMN]

MK8/MsrQ ^b , ^d (MsrQ [2]): 0.090 ± 0.020 mol MK8 per mol MsrQ
SMILES: CC(C)=CCC/C(C)=C/CC/C(C)=C/CC/C(C)=C/CC/C(C)=C/CC/C(C)=C/CC/C(C)=C/CC/C(C)=C/CC1=C(C)C(=O)c2ccccc2C1=O [MK8]

UQ8/MsrQ ^b , ^c (MsrQ [3]): 0.45 ± 0.06 mol UQ8 per mol MsrQ
SMILES: COC1=C(OC)C(=O)C(C/C=C(\C)CC/C=C(\C)CC/C=C(\C)CC/C=C(\C)CC/C=C(\C)CC/C=C(\C)CC/C=C(\C)CCC=C(C)C)=C(C)C1=O [UQ8]
